# What was measured:
# [1] = tested on: Gal-1; experiment: Gal-1 ELISA enzymatic assay; assay type: cell-based, human; conditions: 20 μM, 24 h, HCT-116 cells
# Method in brief: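 HCT-116 cells were treated with test compound at 20 μM for 24 h, and the secreted-protein supernatant was collected. Equal amounts were diluted 2-fold in calibrator diluent and incubated 2 h at room temperature with shaking on human Gal-1 ELISA plates (commercial kit, manufacturer's protocol), then washed. HRP-conjugated Gal-1 polyclonal antibody was added for 2 h, then substrate for 30 min, then stop solution. Absorbance was read at 450 nm.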
# [2] = biological target: human Gal-1 (Homo sapiens, UniProt P09382); experiment: Fluorescence spectroscopy binding constant, Gal-1; conditions: for Gal-1 Ka: fluorescence, modified Stern–Volmer plot, 25 mM Tris-HCl pH 8
# Method in brief: (§1)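 Human Gal-1 was cloned into pET-28a(+), expressed in E. coli BL21(DE3) and purified by Ni2+-NTA. Gal-3 and LdPase were produced similarly. Buffers: Gal-1 and Gal-3 in 25 mM Tris-HCl pH 8; LdPase in sodium phosphate pH 7. Intrinsic emission was scanned 300–400 nm (excitation 280 nm, 100 nm min−1) across ligand concentrations. Ka came from a modified Stern–Volmer plot of the log quenching term (F0 = no ligand, F = with ligand) versus log ligand concentration.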
# [3] = biological target: human Gal-3 (Homo sapiens, UniProt P17931); experiment: Fluorescence spectroscopy binding constant, Gal-3; conditions: for binding to Gal-3 compared to Gal-1: fluorescence spectroscopy; for Gal-3 Ka: fluorescence, 25 mM Tris-HCl pH 8
# Method in brief: as §1
# [4] = tested on: Leishmania donovani phosphatase (LdPase); experiment: Fluorescence spectroscopy binding, LdPase
# Method in brief: as §1
# Sequence of human Gal-3 (P17931 whole entry): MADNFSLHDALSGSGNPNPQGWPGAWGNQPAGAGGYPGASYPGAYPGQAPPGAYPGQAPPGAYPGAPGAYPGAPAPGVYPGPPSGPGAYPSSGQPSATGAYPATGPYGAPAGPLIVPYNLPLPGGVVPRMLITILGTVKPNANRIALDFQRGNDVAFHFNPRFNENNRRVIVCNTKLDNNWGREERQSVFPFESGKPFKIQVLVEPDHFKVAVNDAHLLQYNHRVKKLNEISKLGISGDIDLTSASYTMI
# Sequence of human Gal-1 (P09382 whole entry): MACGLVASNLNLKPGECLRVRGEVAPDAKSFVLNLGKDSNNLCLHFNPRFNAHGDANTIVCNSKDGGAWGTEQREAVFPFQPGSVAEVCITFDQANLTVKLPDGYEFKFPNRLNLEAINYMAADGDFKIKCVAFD
Substance,% Inhibition (EA) [1] [%],Gal-1 binding constant (Ka) ([2]; fluorescence spectroscopy) [M⁻¹],Gal-1 Ka [2],binding to Gal-3 compared to Gal-1 [3],Gal-3 Ka [3],binding to LdPase [4]
2-(4-(2-Methoxyphenyl)piperazin-1-yl)-N-(5-(2-oxo-2H-chromen-3-yl)thiazol-2-yl)acetamide [Compound 10g],58.19 ± 3.28,98000,9.8 10^4 M^−1,significantly lower binding,1.0 10^−6 M^−1,no detectable binding
2-(4-(4-Nitrophenyl)piperazin-1-yl)-N-(5-(2-oxo-2H-chromen-3-yl)thiazol-2-yl)acetamide [Compound 10h],<10,–,–,–,–,–
"2-(2,6-Dimethylmorpholino)-N-(5-(2-oxo-2H-chromen-3-yl)thiazol-2-yl)acetamide [Compound 10e]",–,–,6.5 10^4 M^−1,–,–,–
N-(5-(2-Oxo-2H-chromen-3-yl)thiazol-2-yl)-2-(piperazin-1-yl)acetamide [Compound 10a],58.19 ± 1.12,–,8.8 10^4 M^−1,–,–,–
N-(5-(2-Oxo-2H-chromen-3-yl)thiazol-2-yl)-2-(4-phenylpiperazin-1-yl)acetamide [Compound 10d],56.73 ± 2.13,–,6.6 10^4 M^−1,–,–,–
2-(4-(2-Hydroxyethyl)piperazin-1-yl)-N-(5-(2-oxo-2H-chromen-3-yl)thiazol-2-yl)acetamide [Compound 10c],–,–,4.1 10^4 M^−1,–,–,–
2-(4-Ethylpiperazin-1-yl)-N-(5-(2-oxo-2H-chromen-3-yl)thiazol-2-yl)acetamide [Compound 10b],–,–,2.1 10^4 M^−1,–,–,–
2-(4-Methylpiperidin-1-yl)-N-(5-(2-oxo-2H-chromen-3-yl)thiazol-2-yl)acetamide [Compound 10i],<10,–,–,–,–,–
N-(5-(2-Oxo-2H-chromen-3-yl)thiazol-2-yl)-2-(4-(pyridin-2-yl)piperazin-1-yl)acetamide [Compound 10f],80.57 ± 1.77,–,9.3 10^4 M^−1,significantly lower binding,1.1 10^−6 M^−1,no detectable binding
